According to ChEMBL document CHEMBL1126829, “Synthesis and relative potencies of new constrained CRF antagonists” (1993):
Where a SMILES comes first, the peptide text is derived from it. [ ]: non-standard residue; d: D form. NMeL = CN[C@@H](CC(C)C)C(=O)O; NMeA = CN[C@@H](C)C(=O)O

How the values were obtained:
Rattus norvegicus [1] = species: Rattus norvegicus; assay: Percent intrinsic activity was determined in rat pituitary cells; format: functional, Pituitary gland cell
Rattus norvegicus [2] = species: Rattus norvegicus; assay: Compound was tested in vitro to antagonize CRF-induced release of ACTH by rat pituitary cells in culture; format: functional, Pituitary gland cell
Summary of the method: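 Collagenase-dispersed rat anterior pituitary cells were grown in monolayer culture for 3–5 days. Cells were then incubated for 3 h with peptide at several doses against 1 nM CRF stimulation (n = 3). ACTH secreted into the medium was measured by double-antibody RIA. Relative potencies were derived from the dose-response curves.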

`CCCC[C@H](NC(=O)[C@H](CCC(=O)O)NC(=O)[C@H](CC(C)C)NC(=O)[C@@H](NC(=O)[C@H](CCC(=O)O)NC(=O)[C@H](CCCN=C(N)N)NC(=O)[C@H](CC(C)C)NC(=O)[C@](C)(CC(C)C)NC(=O)[C@H](Cc1c[nH]cn1)NC(=O)[C@H](N)Cc1ccccc1)C(C)C)C(=O)N[C@@H](C)C(=O)N[C@@H](CCCN=C(N)N)C(=O)NC(C)(C)C(=O)N[C@@H](CCC(=O)O)C(=O)N[C@@H](CCC(N)=O)C(=O)N[C@@H](CC(C)C)C(=O)NC(C)(C)C(=O)N[C@@H](CCC(N)=O)C(=O)N[C@@H](CCC(N)=O)C(=O)NC(C)(C)C(=O)N[C@@H](Cc1c[nH]cn1)C(=O)N[C@@H](CO)C(=O)N[C@@H](CC(N)=O)C(=O)N[C@@H](CCCN=C(N)N)C(=O)N[C@@H](CCCCN)C(=O)N[C@@H](CC(C)C)C(=O)N[C@@H](CCCC)C(=O)N[C@@H](CCC(=O)O)C(=O)N[C@H](C(=O)N[C@H](C(N)=O)[C@@H](C)CC)[C@@H](C)CC` showed an IA (Rattus norvegicus [1]) of 23%.
Work on `CCCC[C@H](NC(=O)[C@H](CCC(=O)O)NC(=O)[C@H](CC(C)C)NC(=O)[C@@H](NC(=O)[C@H](CCC(=O)O)NC(=O)[C@H](CCCN=C(N)N)NC(=O)[C@](C)(CC(C)C)NC(=O)[C@H](CC(C)C)NC(=O)[C@H](Cc1c[nH]cn1)NC(=O)[C@H](N)Cc1ccccc1)C(C)C)C(=O)N[C@@H](C)C(=O)N[C@@H](CCCN=C(N)N)C(=O)NC(C)(C)C(=O)N[C@@H](CCC(=O)O)C(=O)N[C@@H](CCC(N)=O)C(=O)N[C@@H](CC(C)C)C(=O)NC(C)(C)C(=O)N[C@@H](CCC(N)=O)C(=O)N[C@@H](CCC(N)=O)C(=O)NC(C)(C)C(=O)N[C@@H](Cc1c[nH]cn1)C(=O)N[C@@H](CO)C(=O)N[C@@H](CC(N)=O)C(=O)N[C@@H](CCCN=C(N)N)C(=O)N[C@@H](CCCCN)C(=O)N[C@@H](CC(C)C)C(=O)N[C@@H](CCCC)C(=O)N[C@@H](CCC(=O)O)C(=O)N[C@H](C(=O)N[C@H](C(N)=O)[C@@H](C)CC)[C@@H](C)CC` yielded an IA (Rattus norvegicus [1]) of 8%.
In the case of `CSCC[C@H](NC(=O)[C@H](CCC(=O)O)NC(=O)[C@H](CCCN=C(N)N)NC(=O)[C@H](CC(C)C)N(C)C(=O)[C@H](CC(C)C)NC(=O)[C@H](Cc1c[nH]cn1)NC(=O)[C@H](Cc1ccccc1)NC(=O)[C@@H](NC(=O)[C@H](CC(C)C)N(C)C(=O)[C@@H](N)CC(=O)O)[C@@H](C)O)C(=O)N[C@@H](CC(C)C)C(=O)N[C@@H](CCC(=O)O)C(=O)N[C@@H](CCSC)C(=O)N(C)[C@@H](C)C(=O)N[C@@H](CCCCN)C(=O)N[C@@H](C)C(=O)N[C@@H](CCC(=O)O)C(=O)N[C@@H](CCC(N)=O)C(=O)N(C)[C@@H](CC(C)C)C(=O)N[C@@H](C)C(=O)N[C@@H](CCC(=O)O)C(=O)N[C@@H](CCC(N)=O)C(=O)N[C@@H](C)C(=O)N(C)[C@@H](C)C(=O)N[C@@H](CC(C)C)C(=O)N[C@@H](CC(N)=O)C(=O)N[C@@H](CCCN=C(N)N)C(=O)N[C@@H](CC(C)C)C(=O)N(C)[C@@H](CC(C)C)C(=O)N[C@@H](CC(C)C)C(=O)N[C@@H](CCC(=O)O)C(=O)N[C@@H](CCC(=O)O)C(=O)N(C)[C@@H](C)C(N)=O` (H-D[NMeL]TFHL[NMeL]REMLEM[NMeA]KAEQ[NMeL]AEQA[NMeA]LNRL[NMeL]LEE[NMeA]-NH2), the IA (Rattus norvegicus [1]) is reported as 0% and the Potency (Rattus norvegicus [2]) is reported as 0.
With H-DLTFHLLREMLEMAKAEQEAEQAALNRLLLEEA-NH2 the IA (Rattus norvegicus [1]) was 14% and the Potency (Rattus norvegicus [2]) was 0.12.
